Rows were chosen to be rich in hits. Some 2% of all compounds tested hit in one or more screens of this group.
MT1-MMP act inh = inhibitors of human MT1-MMP activation; GFP/RFP ratio change, % at 20 µM; HT1080 RFP-PRO-GFP cells, GFP/RFP ratio fluorescence, overnight; percent of plate control window, DMSO zero; AID 651647; actives 0.061% (n = 360,000); P50281;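 active = GFP/RFP ratio change of at least 30% with cell ATP level not reduced by more than half and red fluorescence within 50% of control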
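Assay system – RFP-PRO-GFP reporter HT1080 cells · Compound dosing – single dose of 20 µM compound, 1% DMSO final · Incubation – overnight compound exposure at 37 °C · Measure – GFP/RFP fluorescence ratio · Benchmarks – DMSO wells and RFP-L50D-GFP cells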
VLA-4 inh = inhibition in a human VLA-4 binding assay; VLA-4 expressing cells, ligand binding flow cytometry; inhibition, % (about 7 µM as worked out from the volumes in the protocol); actives 0.2% (n = 330,000); in the data active = inhibition above about 50%
DAGLB inh = blocks human DAGLB lipase activity | AID 504411 | inhibition, % at 5.17 µM | Q8NCG7 | HEK293T DAGLB membrane lysate, EnzChek fluorogenic substrate | actives 0.059% (n = 340,000); in the data active = inhibition above about 34%
Target sequence (Q8NCG7 whole entry, looked up): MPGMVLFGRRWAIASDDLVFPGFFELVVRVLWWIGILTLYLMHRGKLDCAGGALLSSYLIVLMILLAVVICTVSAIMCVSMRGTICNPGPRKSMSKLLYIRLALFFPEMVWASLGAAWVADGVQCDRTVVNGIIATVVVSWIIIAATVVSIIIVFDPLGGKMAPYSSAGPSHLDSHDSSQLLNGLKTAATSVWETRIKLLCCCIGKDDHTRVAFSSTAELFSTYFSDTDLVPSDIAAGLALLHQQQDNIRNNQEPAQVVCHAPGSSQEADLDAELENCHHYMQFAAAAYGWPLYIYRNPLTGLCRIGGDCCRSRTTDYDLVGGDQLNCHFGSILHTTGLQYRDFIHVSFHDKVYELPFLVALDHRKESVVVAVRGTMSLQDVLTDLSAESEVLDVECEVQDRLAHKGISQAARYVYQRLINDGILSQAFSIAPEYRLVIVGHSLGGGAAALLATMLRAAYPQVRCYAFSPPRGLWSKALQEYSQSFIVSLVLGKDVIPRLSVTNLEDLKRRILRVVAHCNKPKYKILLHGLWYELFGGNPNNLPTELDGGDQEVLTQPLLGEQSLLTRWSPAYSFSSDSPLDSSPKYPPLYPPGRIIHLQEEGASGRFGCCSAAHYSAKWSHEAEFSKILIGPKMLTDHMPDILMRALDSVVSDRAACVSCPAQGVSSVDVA
ABCB6 inh 2 = inhibitors of human ABC transporter ABCB6 | actives 0.19% (n = 360,000) | AID 602162 | fluorescence ratio to DMSO, % at 10 µM | K562-ABCB6 porphyrin accumulation, flow cytometry, 1 h; active compounds read low | Q9NP58;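 active = fluorescence ratio to DMSO below 75%, the collection mean minus 3 SD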;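 also: signal is porphyrin accumulated inside mitochondria; lower ratio means ABCB6 inhibition with less porphyrin fluorescence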
Granule exo inh = lytic granule exocytosis inhibition; actives 0.66% (n = 360,000); TALL-104 LAMP-1 surface exposure, flow cytometry; cells stimulated with thapsigargin and PMA; inhibition, % at 10 µM;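 active = inhibition above about 55%, limit read from the data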
FGF22 binding = binders of recombinant human FGF22 by thermal shift; actives 1.5% (n = 340,000); activity (Tm shift, normalised), % at 9.99 µM; SYPRO orange fluorescence; percent of sucrose octasulfate shift, DMSO zero; AID 651658;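 active = mean Tm shift, scaled 0 neutral to 100 positive control, at about 1.3% or above, every replicate too, limit read from the data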
Of the large screens only hits and unclear results are named; the others gave an inactive call.

Fc1ccc(Nc2c3c(nc4ccccc24)CCC3)cc1	FGF22 binding 1.5
CSc1ncccc1C(=O)OCC(=O)NCc1ccc2c(c1)OCO2	FGF22 binding 43.2
COCCNC(=O)Cc1ccc(Br)cc1	none (no result: FGF22 binding)
C[C@@H]1CCCCO[C@@H](CN(C)S(=O)(=O)c2ccccc2)[C@@H](C)CN([C@H](C)CO)C(=O)c2cc(NC(=O)CCC(F)(F)F)ccc2O1	FGF22 binding 14.8 (no result: MT1-MMP act inh, VLA-4 inh, DAGLB inh, ABCB6 inh 2, Granule exo inh)
CC(=O)Nc1ccc(NC(=O)c2ccccc2CCc2ccccc2)cc1	FGF22 binding 44
COCCN(C)C(=O)CC1C(=O)NCCN1CC(c1ccccc1)c1ccccc1 (centres undefined)	FGF22 binding 44
COc1ccc(NC(=O)c2ccc(NC(=O)CN3CCN(c4ccccc4O)CC3)cc2)cc1	FGF22 binding 43.2 (no result: VLA-4 inh)
CSc1nc(C)c(C(=O)C[n+]2ccc(C)cc2)cc1C#N	Granule exo inh 76
CCn1c(C)nc2cc(C(=O)OC)ccc21	FGF22 binding 43
CN(C)S(=O)(=O)c1ccc2nnn(O)c2c1	FGF22 binding 43
Cc1ccc(-c2cnc3c(c2)C(=O)N([C@H](C)CO)C[C@@H](C)[C@H](CN(C)C(=O)c2ccccc2)O3)cc1	none (no result: MT1-MMP act inh, VLA-4 inh, DAGLB inh, ABCB6 inh 2, Granule exo inh)
O=C(c1ccc2c3c(cccc13)CC2)C1CCCN(Cc2cccnc2)C1 (centres undefined)	none
C[C@@H]1CCCCO[C@H](CN(C)S(=O)(=O)c2ccc(Cl)cc2)[C@@H](C)CN([C@@H](C)CO)C(=O)c2cc(NC(=O)c3ccccc3)ccc2O1	none (no result: MT1-MMP act inh, VLA-4 inh, DAGLB inh, ABCB6 inh 2, Granule exo inh)
CC(C)NC(=O)N(C)C[C@H]1Oc2ncc(-c3cncnc3)cc2C(=O)N([C@@H](C)CO)C[C@H]1C	none (no result: MT1-MMP act inh, VLA-4 inh, DAGLB inh, ABCB6 inh 2, Granule exo inh)
O=C(Nc1cccc(Cl)c1)N1CCN(c2ncccn2)CC1	none (no result: FGF22 binding)
CCOC(=O)C1CCN(S(=O)(=O)c2ccc(C(C)(C)C)cc2)CC1	FGF22 binding 43
Cc1ccc(/C=N/NC(=O)NC2CCCCC2)o1	none
Cc1noc(C)c1S(=O)(=O)Nc1ccc2c(c1)CC(=O)N([C@H](C)CO)C[C@@H](C)[C@H](CN(C)C(=O)Nc1ccc3c(c1)OCO3)O2	none (no result: MT1-MMP act inh, VLA-4 inh, DAGLB inh, ABCB6 inh 2, Granule exo inh)
C[C@H](CO)N1C[C@H](C)[C@@H](CN(C)Cc2ccc(C(=O)Nc3ccccc3N)cc2)Oc2ccc(NS(=O)(=O)c3cccs3)cc2CC1=O	none (no result: MT1-MMP act inh, VLA-4 inh, DAGLB inh, ABCB6 inh 2, Granule exo inh)
CC(C)(C)C1N=C(c2ccc3ccccc3c2)OC1=O (centres undefined)	Granule exo inh 64
C[C@@H]1CN([C@H](C)CO)C(=O)Cc2cc(NC(=O)Nc3ccc4c(c3)OCO4)ccc2O[C@H]1CN(C)Cc1ccc(Oc2ccccc2)cc1	none (no result: MT1-MMP act inh, VLA-4 inh, DAGLB inh, ABCB6 inh 2, Granule exo inh)
COc1ccccc1S(=O)(=O)N[C@@H]1CC[C@@H](CCn2cc(C3CCCC3)nn2)O[C@@H]1CO	none (no result: MT1-MMP act inh, VLA-4 inh, DAGLB inh, ABCB6 inh 2, Granule exo inh)
Cc1noc(C)c1S(=O)(=O)N(C)C[C@H]1OCCCC[C@@H](C)Oc2ccc(NS(C)(=O)=O)cc2C(=O)N([C@@H](C)CO)C[C@H]1C	none (no result: MT1-MMP act inh, VLA-4 inh, DAGLB inh, ABCB6 inh 2, Granule exo inh)
CN1C(=O)c2cc(NC(=O)C3CCCCC3)ccc2OC[C@@H]2O[C@H](CC(=O)NCc3ccccc3F)CC[C@@H]21	none (no result: MT1-MMP act inh, VLA-4 inh, DAGLB inh, ABCB6 inh 2, Granule exo inh)
CN1c2ccc(C#Cc3cccnc3)cc2[C@H]2[C@H](CCN2C(=O)c2cccnc2)[C@@H]1CO	none (no result: MT1-MMP act inh, VLA-4 inh, DAGLB inh, ABCB6 inh 2, Granule exo inh)
Cc1cc(-c2nn(-c3ccccc3F)cc2CN2CCCC(CO)C2)c(C)s1 (centres undefined)	FGF22 binding 43
C/C(=N\OCc1ccc(C#N)cc1)c1ccccc1	FGF22 binding 44
O=C(O)COc1ccccc1/C=N/NC(=O)c1cccc(S(=O)(=O)Nc2cccc(Cl)c2)c1	FGF22 binding 43
COCCNC(=O)c1cccc2c(-c3ccnn3C)coc12	none (no result: VLA-4 inh, DAGLB inh)
CC(C)c1cc(CNC(=O)CCc2nnc(CCCc3ccccc3)o2)on1	FGF22 binding 43
Cc1ccc(OCC(=O)Nc2ccc(N3CCN(S(C)(=O)=O)CC3)cc2)cc1	FGF22 binding 43
COc1cc(OC)cc(C(=O)OCC(=O)NCc2ccc3c(c2)OCO3)c1	FGF22 binding 43.8
O=C(Cc1ccc(Cl)cc1)SCc1ccccc1	FGF22 binding 44
O=C(Nc1nccs1)C1CC(=O)N(Cc2ccco2)C1 (centres undefined)	FGF22 binding 43
C=C(C)COc1ccc2oc(C)c(C(=O)OCCOC)c2c1	ABCB6 inh 2 67 (no result: FGF22 binding)
CCn1c(=O)cc(OCC(=O)Nc2ccc3c(c2)OCCO3)c2ccccc21	none (no result: FGF22 binding)
C[C@H](CO)N1C[C@H](C)[C@@H](CN(C)S(=O)(=O)c2cccs2)Oc2ccc(NC(=O)Nc3ccc4c(c3)OCO4)cc2CC1=O	none (no result: MT1-MMP act inh, VLA-4 inh, DAGLB inh, ABCB6 inh 2, Granule exo inh)
O=C(C[C@H]1C=C[C@H](NC(=O)CN2CCOCC2)[C@@H](CO)O1)NC1CCC1	none (no result: MT1-MMP act inh, VLA-4 inh, DAGLB inh, ABCB6 inh 2, Granule exo inh)
COc1ccc(NC(=O)N2CCCCN3[C@H](C2)[C@@H](c2ccc(C#Cc4ccccc4)cc2)[C@@H]3CO)cc1	none (no result: MT1-MMP act inh, VLA-4 inh, DAGLB inh, ABCB6 inh 2, Granule exo inh)
COc1ccccc1CC(=O)NC(=O)c1ccccc1O	none
C[C@@H]1CCCCO[C@H](CN(C)C(=O)c2ccncc2)[C@H](C)CN([C@H](C)CO)C(=O)c2cc(NS(=O)(=O)c3cn(C)cn3)ccc2O1	FGF22 binding 1.7 (no result: MT1-MMP act inh, VLA-4 inh, DAGLB inh, ABCB6 inh 2, Granule exo inh)
Cc1cccc(C2=N/C(=C\c3cccnc3)C(=O)O2)c1	ABCB6 inh 2 68 (no result: FGF22 binding)
Cc1cc(C)c(C#N)c(SCCN2CCCCC2)n1	none
O=C(C[n+]1ccc(/C=C/c2ccccc2)cc1)c1ccc2c(c1)OCCO2	none
O=C(c1ccc(-c2cccc(Cl)c2)o1)N1CCN(c2ccc([N+](=O)[O-])cc2)CC1	none (no result: FGF22 binding)
O=C(Nc1ccc(Cl)cc1Cl)N1CCN(c2ncccn2)CC1	FGF22 binding 43.3
C[C@H](CO)N1C[C@H](C)[C@H](CN(C)C(=O)CCC(F)(F)F)OCCCC[C@H](C)Oc2ccc(NC(=O)c3ccccc3)cc2C1=O	none (no result: MT1-MMP act inh, VLA-4 inh, DAGLB inh, ABCB6 inh 2, Granule exo inh)
COc1ccc(-c2cc(C(F)(F)F)n3ncc(C(=O)NCC4CCCO4)c3n2)cc1OC (centres undefined)	ABCB6 inh 2 64 (no result: FGF22 binding)
COc1cc(/C=C(\CC(=O)O)c2nc3ccccc3s2)cc(OC)c1O	FGF22 binding 43
COc1ccccc1/C=N/NC(=O)Cn1cnc([N+](=O)[O-])n1	none
CN1CCN(C(=O)C[C@H]2CC[C@H]3[C@@H](COC[C@H](O)CN3Cc3cccc(Cl)c3)O2)CC1	none (no result: MT1-MMP act inh, VLA-4 inh, DAGLB inh, ABCB6 inh 2, Granule exo inh)
Cc1ccc(S(=O)(=O)Nc2ccc3c(c2)C(=O)N([C@H](C)CO)C[C@@H](C)[C@@H](CN(C)C(=O)CCCN(C)C)OCCCC[C@@H](C)O3)cc1	none (no result: MT1-MMP act inh, VLA-4 inh, DAGLB inh, ABCB6 inh 2, Granule exo inh)
CCC(CC)NC(=O)COC(=O)CCC(=O)c1cccs1	FGF22 binding 43.0
CC(C)(C)NC(=O)CON=C1c2ccccc2-c2ccccc21	none
CC(=O)Nc1ccc(-c2csc(NC(=O)CCCc3cccs3)n2)cc1	FGF22 binding 2.1
COCC(=O)N1CC[C@@H]2[C@H]1c1cc(-c3cccc(F)c3)ccc1N(C)[C@H]2CO	none (no result: MT1-MMP act inh, VLA-4 inh, DAGLB inh, ABCB6 inh 2, Granule exo inh)
CN1c2ccc(-c3cccc(F)c3)cc2[C@H]2[C@H](CCN2C(=O)C2CC2)[C@@H]1CO	none (no result: MT1-MMP act inh, VLA-4 inh, DAGLB inh, ABCB6 inh 2, Granule exo inh)
O=C([C@@H]1N[C@@H]2c3ccc(C4=CCCC4)c(=O)n3C[C@@H]2[C@H]1CO)N1CCc2ccccc2C1	none (no result: MT1-MMP act inh, VLA-4 inh, DAGLB inh, ABCB6 inh 2, Granule exo inh)
CCOc1cccc(-c2cc(NCCc3ccccn3)n3nccc3n2)c1	FGF22 binding 43 (no result: VLA-4 inh, DAGLB inh)
COc1cc(CC(NC(C)=O)C(=O)NC2CCN(C(=O)c3cc(OC)c(OC)c(OC)c3)CC2)cc(OC)c1 (centres undefined)	FGF22 binding 43
COc1cc(C(=O)N2CCC(NC(=O)C(Cc3ccc(C)cc3)NC(C)=O)CC2)cc(OC)c1OC (centres undefined)	none
